Test results published in ChEMBL document CHEMBL1132627, “Synthesis and biological evaluation of boron-containing polyamines as potential agents for neutron capture therapy of brain tumors” (J Med Chem, 1999).
Where “and” joins values, the source holds several entries; their conditions need not be identical. Identical values can stand only once.

Legend:
Rattus norvegicus [1] = organism: Rattus norvegicus; experiment: In vitro cellular uptake by F98 glioma cells after 48 hr incubation in the presence of 5.4 micro g of B/mL media concentration; format: functional
Outline: (§1)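 5×10^6 F98 cells per flask in DMEM with 10% FBS for 24 h. Medium then replaced with compound at the molar concentration matching the stated boron level, and cells held at 37 °C, 5% CO2. Cells washed three times with PBS, detached with trypsin-EDTA and digested in H2SO4/H2O2. Boron in media and cells by DCP-AES; 10^9 cells ≈ 1 g.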

Rattus norvegicus [2] = organism: Rattus norvegicus; experiment: In vitro cellular uptake by F98 glioma cells after 48 hr incubation in the presence of 0.5 micro g of B/mL media concentration; format: functional; outline: as §1
Rattus norvegicus [3] = organism: Rattus norvegicus; experiment: In vitro cellular uptake by F98 glioma cells after 24 h incubation in the presence of 5.4 ug of B/mL media concentration; format: functional; outline: as §1
Rattus norvegicus [4] = organism: Rattus norvegicus; experiment: In vitro cellular uptake by F98 glioma cells after 24 h incubation in the presence of 0.5 ug of B/mL media concentration; format: functional
Mus musculus [5] = experiment: In vivo biodistribution in mice muscle bearing subcutaneous B16 melanomas at the dose of 10 ug/g; format: ADME, organism-based, Muscle tissue
Nucleic Acid = experiment: Concentration required to decrease the fluorescence of the ethidium bromide-calf thymus DNA complex by 50%; format: nucleic-acid assay, Bos taurus
Outline: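 Calf thymus DNA (10 μg) in 2 mM HEPES, 10 μM EDTA, 9.4 mM NaCl, pH 7.0, with 1.6 μM ethidium bromide. Polyamine added stepwise in aliquots. Fluorescence read at excitation 546 nm and emission 598 nm. IC50 is the concentration that lowers complex fluorescence by 50%.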

Mus musculus [6] = experiment: In vivo biodistribution in mice liver bearing subcutaneous B16 melanomas at the dose of 10 ug/g; format: ADME, organism-based
[7] = In vitro concentration required for 50% reduction in the uptake of [3H]-TdR by F98 glioma cells; format: functional, Rattus norvegicus
Mus musculus [8] = experiment: In vivo biodistribution in mice kidney bearing subcutaneous B16 melanomas at the dose of 10 ug/g; format: ADME, organism-based
Mus musculus [9] = experiment: In vivo biodistribution in mice blood bearing subcutaneous B16 melanomas at the dose of 10 ug/g; format: ADME, organism-based
[10] = In Vitro Toxicity measured as the conc. required for 50% reduction in SRBabsorbance by F98 glioma cells; format: functional, Rattus norvegicus
Outline: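 F98 rat glioma cells, 10,000/well in DMEM with 10% FBS, grown overnight at 37 °C, 5% CO2. Then exposed 24 h to varying compound concentrations. Fixed with cold TCA (1 h, 4 °C), stained 20 min with 0.4% SRB in 1% acetic acid, dye solubilized in 10 mM Tris base, A492 read. Six replicates per concentration, expressed as % untreated control; IC50 = 50% reduction.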

Rattus norvegicus [11] = organism: Rattus norvegicus; experiment: In vitro cellular uptake by F98 glioma cells after 24 h incubation in the presence of 5.3 ug of B/mL media concentration; format: functional; outline: as §1
Rattus norvegicus [12] = organism: Rattus norvegicus; experiment: In vitro cellular uptake by F98 glioma cells after 48 hr incubation in the presence of 5.3 micro g of B/mL media concentration; format: functional; outline: as §1
Mus musculus [13] = experiment: In vivo biodistribution in mice liver bearing intracerebral GL261 gliomas at the dose of 10 microg of boron/g/day; format: ADME, organism-based
Outline: (§2)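 C57Bl/6 mice implanted stereotactically in brain (2.5–3.0 mm deep) with 10^5 GL261 cells in serum-free DMEM with 1.5% agarose. Polyamine-deficient diet and 2% DFMO water for 3 days, then Alzet pump infusion at 10 μg boron/g per day for 3 days with diet and DFMO continued. Five mice; tissue boron by DCP-AES, mean ± SD.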

Mus musculus [14] = experiment: In vivo biodistribution in mice kidney bearing intracerebral GL261 gliomas at the dose of 10 microg of boron/g/day; format: ADME, organism-based; outline: as §2
[15] = In vitro cellular uptake by F98 glioma cells after 48 hr incubation in the presence of 5.1 micro g of B/mL media concentration; format: functional, Rattus norvegicus; outline: as §1

In the case of “3-(2-{4-[(4-Amino-butyl)-(3-amino-propyl)-amino]-butyl}-cyclopropyl)-propane-1,2-diol; trihydrochloride”, the Ccellular (ug of B (g of cells)-1) (Rattus norvegicus [1]) is reported as 104, the Ccellular (ug of B (g of cells)-1) (Rattus norvegicus [2]) is reported as 9 and the Ccellular (ug of B (g of cells)-1) (Rattus norvegicus [3]) is reported as 51.
With “N*1*-{4-[2-(2-Amino-ethyl)-cyclopropyl]-butyl}-N*1*-(3-amino-propyl)-butane-1,4-diamine; trihydrochloride” the Ccellular (ug of B (g of cells)-1) (Rattus norvegicus [1]) was 116, the Ccellular (ug of B (g of cells)-1) (Rattus norvegicus [2]) was 19 and the Ccellular (ug of B (g of cells)-1) (Rattus norvegicus [3]) was 51.
For “N,N'-Bis-(3-amino-propyl)-N-(4-cyclopropyl-butyl)-butane-1,4-diamine hydrochloride”, the Ccellular (ug of B (g of cells)-1) (Rattus norvegicus [2]) was 64.
In the case of “N1-(3-Amino-propyl)-N1-(4-cyclopropyl-butyl)-butane-1,4-diamine(B10H10) [listing 1 of 2 here]”, the Ccellular (ug of B (g of cells)-1) (Rattus norvegicus [4]) is reported as 65 and the Ccellular (ug of B (g of cells)-1) (Rattus norvegicus [2]) is reported as 43.
For “N1-(3-Amino-propyl)-N1-(4-cyclopropyl-butyl)-butane-1,4-diamine(B10H10) [listing 2 of 2 here]”, the Biodistribution (Mus musculus [5]) was 9.8 ug of B g-1, the IC50 (Nucleic Acid) was 147 µM and the Biodistribution (Mus musculus [6]) was 74.8 ug of B g-1. The IC50 [7] was 22 µM, the Biodistribution (Mus musculus [8]) was 201.3 ug of B g-1 and the Biodistribution (Mus musculus [9]) was 9.3 ug of B g-1 and 12.5 ug of B g-1.
NCCCNCCCCNCCCN [SPERMINE] gave an IC50 (Nucleic Acid) of 3 µM and an IC50 [10] of over 100 µM.
Compound NCCCCNCCCN [SPERMIDINE] has an IC50 (Nucleic Acid) of 105 µM and an IC50 [10] of over 100 µM.
In the case of “N-{4-[2-(2-Amino-ethyl)-cyclopropyl]-butyl}-N,N'-bis-(3-amino-propyl)-butane-1,4-diamine hydrochloride”, the Ccellular (ug of B (g of cells)-1) (Rattus norvegicus [11]) is reported as 82, the Ccellular (ug of B (g of cells)-1) (Rattus norvegicus [2]) is reported as 15 and the Ccellular (ug of B (g of cells)-1) (Rattus norvegicus [12]) is reported as 229.
In the case of Cl.Cl.Cl.NCCCCN(CCCN)Cc1ccc(B(O)O)cc1, the Biodistribution (Mus musculus [13]) is reported as 22.9 ug of B g-1, the IC50 (Nucleic Acid) is reported as 115 µM and the Biodistribution (Mus musculus [14]) is reported as 44 ug of B g-1. For the same compound, the IC50 [10] was over 5000 µM and the Ccellular [15] was 114 ug of B (g of cells)-1.
Work on “3-[2-(4-{(3-Amino-propyl)-[4-(3-amino-propylamino)-butyl]-amino}-butyl)-cyclopropyl]-propane-1,2-diol hydrochloride” yielded a Ccellular (ug of B (g of cells)-1) (Rattus norvegicus [11]) of 60, a Ccellular (ug of B (g of cells)-1) (Rattus norvegicus [2]) of 20 and a Ccellular (ug of B (g of cells)-1) (Rattus norvegicus [12]) of 83.
